Measurements of several laboratories.
Target: MAP kinase-activated protein kinase 5 (MAPKAPK5, Homo sapiens, UniProt Q8IW41)
One construct used (Q8IW41 1-473): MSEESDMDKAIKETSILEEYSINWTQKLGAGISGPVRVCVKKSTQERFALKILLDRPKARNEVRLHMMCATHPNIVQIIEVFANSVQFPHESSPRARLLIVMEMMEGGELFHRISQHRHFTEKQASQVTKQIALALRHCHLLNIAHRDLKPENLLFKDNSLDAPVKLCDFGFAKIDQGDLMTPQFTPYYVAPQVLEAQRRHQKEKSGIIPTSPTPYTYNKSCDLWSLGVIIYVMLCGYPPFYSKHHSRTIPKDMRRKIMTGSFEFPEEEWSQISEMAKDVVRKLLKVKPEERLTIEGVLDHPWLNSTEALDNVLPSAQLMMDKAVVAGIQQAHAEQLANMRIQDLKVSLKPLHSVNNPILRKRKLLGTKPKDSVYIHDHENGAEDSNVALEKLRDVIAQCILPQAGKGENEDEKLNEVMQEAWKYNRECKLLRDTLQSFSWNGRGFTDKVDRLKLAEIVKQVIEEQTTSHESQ

test	conditions	endpoint	value	Compound
enzyme activity, inhibitor	0.4 µM	inhibition	0%	CNCc1ccc(-c2cc(-c3nc(-c4ccc(S(=O)(=O)C(C)C)cc4)cnc3N)on2)cc1
cell-free assay	0.5 µM	remaining signal	93.4%	O=C1NC(=O)c2cc(Nc3ccc(F)cc3)c(Nc3ccc(F)cc3)cc21
enzyme activity, inhibitor	10 µM	remaining activity	96.5%	Cc1sc(C(=O)NC2COC2)cc1-n1cc(NC(=O)Nc2c(F)cccc2Cl)cn1
binding, competition with immobilised ligand	1 µM	remaining binding	92%	O=c1nc(-c2ccccn2)sc2ccccc12
cell-free assay	0.5 µM	remaining signal	102%	Oc1ccc(-c2nc(-c3ccncc3)c(-c3ccc(F)cc3)[nH]2)cc1
cell-free assay, competition with immobilised ligand	1 µM	remaining binding	92%	Nc1cnc(N2CCc3cc(S(=O)(=O)Nc4c(F)cc(Cl)cc4F)cc(N4CCCC4=O)c32)nc1
enzyme activity, inhibitor, radiometric	10 µM	remaining activity	97%	COc1cc(Nc2cnc(C#N)c(O[C@H](C)CN(C)C)n2)ncc1-c1cnn(C)c1
enzyme activity, inhibitor	10 µM	inhibition	-2%	O=C(CSc1nc2nccnc2c(=O)n1CCc1ccccc1)Nc1nccs1
cell-free assay, competition with immobilised ligand	1 µM	remaining binding	96%	CN(C)c1ncnc(-c2ccc3nc(Nc4cc(CN5CCN(C(=O)CC(F)(F)F)CC5)ccn4)[nH]c3c2)c1Cl
cell-free assay	10 µM	remaining signal	77%	Cc1ccc(NC(=O)c2ccc(C)c(C(F)(F)F)c2)cc1C#Cc1nn(C2CCC(O)CC2)c2ncnc(N)c12 (stereo not shown)
enzyme activity, inhibitor	1 µM	remaining activity	105%	CC(C)(O)[C@H]1CC[C@H](Nc2ccc3ncc(-c4cccc(C(F)(F)F)c4)n3n2)CC1
cell-free assay, competition with immobilised ligand	1 µM	remaining binding	76%	COc1ccc2cc(OCC3(C(=O)O)CN(C(=O)c4ccc(F)cc4)C3)ccc2c1
enzyme activity, inhibitor	10 µM	inhibition	4%	Cc1ccc(Nc2nccc(N(C)c3ccc4c(C)n(C)nc4c3)n2)cc1S(N)(=O)=O
enzyme activity, inhibitor	10 µM	remaining activity	91%	CCCOc1ccc(OC)c(F)c1C(=O)c1ccc(C(=O)N[C@@H]2CNC[C@H]2NC(=O)c2ccc3[nH]ncc3c2)cc1
cell-free assay, competition with immobilised ligand	1 µM	remaining binding	96%	C[C@H](c1ccc(F)cc1)N(Cc1cccc(C(=O)O)c1)C(=O)c1cnc2ccccc2c1
enzyme activity, inhibitor	0.3 µM	inhibition	18%	CNC(=O)c1cc(Oc2ccc(NC(=O)Nc3ccc(Cl)c(C(F)(F)F)c3)cc2)ccn1
enzyme activity, inhibitor	1 µM	inhibition	3%	COc1cc2ncnc(Nc3ccc(Oc4ccccc4)cc3C)c2cc1OC

test	conditions	endpoint	value	Compound
enzyme activity, inhibitor, radiometric	1 µM	remaining activity	114%	Cc1cnc(NC2CCOCC2)nc1-n1cnc(C(=O)NC(CN)c2cc(F)cc(Cl)c2)c1 (stereo not shown)
cell-free assay, competition with immobilised ligand	1 µM	remaining binding	100%	CO[C@@H](C)c1c(Nc2ccc([C@H](N(C)C(=O)C3CCS(=O)(=O)CC3)C(F)(F)F)cc2)cnc2cc(Cl)nn12
cell-free assay	0.5 µM	remaining signal	92.4%	O=C1Nc2ccc(Cl)cc2C1=Cc1cc(Cl)c(O)c(Cl)c1
cell-free assay, competition with immobilised ligand	1 µM	remaining binding	96%	C[C@H](NC(=O)c1cnc2n1[C@](C)(Cc1ccc(C#N)cc1)C(=O)N2c1cc(Cl)c(F)c(Cl)c1)C(=O)NC1(c2ccccn2)CC1
enzyme activity, inhibitor	0.1 µM	activity vs control	103%	Cc1cc(NC(=O)c2cccc3cc(-c4cccc5[nH]nc(N)c45)ccc23)ccc1F
enzyme activity, inhibitor	10 µM	remaining activity	96%	Nc1nc(NC2CCCCC2)sc1C(=O)c1ccccc1
enzyme activity, inhibitor	1 µM	activity vs control	106%	CC(C)c1ccc(NC(=O)c2cccs2)c(-c2nc3ccccc3[nH]c2=O)c1
cell-free assay, competition with immobilised ligand	1 µM	remaining binding	100%	Cc1cc(-n2nc(Cc3cc(F)cc(C(F)(F)F)c3)nc2C)ccc1C(N)=O
enzyme activity, inhibitor	0.1 µM	inhibition	-8%	CC/C(=N\NC(=O)NCc1cccc(O)c1)c1ccc(O)c(C)c1O
enzyme activity, inhibitor, radiometric	1 µM	remaining activity	37%	CC(C)(C)c1nc(-c2cccc(NS(=O)(=O)c3c(F)cccc3F)c2F)c(-c2ccnc(N)n2)s1
enzyme activity, inhibitor, radiometric	5 µM	activity vs control	85%	FC(F)(F)Oc1cccc(-c2cnc3ccc(-c4ccncc4)nn23)c1
enzyme activity, inhibitor	10 µM	remaining activity	82%	FC(F)c1nc2ccccc2n1-c1nc(N2CCOCC2)nc(N2CCOCC2)n1
enzyme activity, inhibitor	23.5 nM	remaining activity	84%	Cc1ccc(C(=O)Nc2ccc(CN3CCN(C)CC3)c(C(F)(F)F)c2)cc1C#Cc1cnc2cccnn12
enzyme activity, inhibitor, radiometric	50 nM	inhibition	20.3%	Cn1cnc(Br)c1C1=CN(c2ncnc3[nH]cnc23)CCS1
enzyme activity, inhibitor	1 µM	remaining activity	89%	COc1cc(Cl)c(C(=O)N[C@@H](CN[C@H]2CC[C@@H](N)CC2)Cc2ccc(C#N)cc2)cc1-c1ccc(CN[C@H](C)c2ccc(C)cc2)o1
cell-free assay, inhibitor	0.5 µM	remaining signal	97.3%	C[C@@H]1CCN(C(=O)CC#N)C[C@@H]1N(C)c1ncnc2[nH]ccc12
cell-free assay, inhibitor	20 µM	remaining signal	58%	Nc1ncnc2occ(-c3ccc(NC(=O)Nc4cc(C(F)(F)F)ccc4F)cc3)c12
